# Measured values reported in ChEMBL document CHEMBL1133514, “Activation mechanisms of nucleoside phosphoramidate prodrugs” (J Med Chem, 2000).
# Legend:
# [1] = Rate constants determined using 31P NMR Kinetics experiments at 37 degrees Centigrade; type: ADME
# In short: (§1)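 Compound (0.015-0.076 mmol) dissolved in about 90 µL CH3CN or THF, then diluted to 0.50 mL with 0.1-0.4 M cacodylate or acetate buffer; pH 7.4 target (7.0-8.0 accepted), 37 °C. Monitored by 31P NMR every 2.5 min for 30 min, then every 5 min; relative peak areas fitted by least squares to first-order kinetics to give rate constants and t1/2.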
# [2] = Half-life period for the compound was determined; type: ADME; in short: as §1
Structure (SMILES),K [1],half-life [2]
O=P(O)(OCC1CCCO1)On1nnc2ccccc21 (centres undefined),0.011 min⁻¹,61 min
COP(=O)(OCC1CCCO1)N(C)CCO (centres undefined),0.43 min⁻¹,1.6 min
CCN(CC)CC.Cc1cn([C@H]2C[C@H](O)[C@@H](COP(=O)(O)N(C)CCBr)O2)c(=O)[nH]c1=O,0.19 min⁻¹,3.7 min
Cc1cn([C@H]2C[C@H](O)[C@@H](COP(=O)(O)On3nnc4ccccc43)O2)c(=O)[nH]c1=O,0.0042 min⁻¹,164 min
Cc1cn([C@H]2C[C@H](O)[C@@H](COP(=O)(On3nnc4ccccc43)N(C)CCBr)O2)c(=O)[nH]c1=O (some centres undefined),0.15 min⁻¹,4.7 min
CN(CCBr)P(=O)(OCC1CCCO1)On1nnc2ccccc21 (centres undefined),0.094 min⁻¹,7.4 min
Cc1cn([C@H]2C[C@H](O)[C@@H](COP(=O)(O)N(C)CCBr)O2)c(=O)[nH]c1=O,0.2 min⁻¹,3.4 min
